Bioassay records (PubChem BioAssay)
A selection: hits, their analogues and other compounds. The true share with any hit is near 2.3%.
TRPC6 act – activators of mouse TRPC6 channel | HEK293-TRPC6 membrane potential dye fluorescence; hits give high values | Q61143 | AID 2550 | B-score at 10 µM | 310,000 compounds, 0.13% hits;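 active means B-score of the integrated fluorescence ratio above library mean plus 3 SD, and starting fluorescence ratio within library mean plus 5 SD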;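 further: higher score means more depolarization so channel activation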
TRPC4 potent – TRPC4 (mouse) allosteric potentiation; AID 2227; Q9QUQ5; B-score at 10 µM; HEK293 TRPC4beta/mu-opioid, DAMGO EC20, Fluo-4 Ca2+ flux; hits give high values; 310,000 compounds, 0.42% hits;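 active means B-score of calcium response area above 5 SD of library B-scores, with initial fluorescence ratio within 5 SD of library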;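 further: B-score of integrated fluorescence ratio over time as area under calcium response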
Target sequence (Q9QUQ5 whole entry, looked up): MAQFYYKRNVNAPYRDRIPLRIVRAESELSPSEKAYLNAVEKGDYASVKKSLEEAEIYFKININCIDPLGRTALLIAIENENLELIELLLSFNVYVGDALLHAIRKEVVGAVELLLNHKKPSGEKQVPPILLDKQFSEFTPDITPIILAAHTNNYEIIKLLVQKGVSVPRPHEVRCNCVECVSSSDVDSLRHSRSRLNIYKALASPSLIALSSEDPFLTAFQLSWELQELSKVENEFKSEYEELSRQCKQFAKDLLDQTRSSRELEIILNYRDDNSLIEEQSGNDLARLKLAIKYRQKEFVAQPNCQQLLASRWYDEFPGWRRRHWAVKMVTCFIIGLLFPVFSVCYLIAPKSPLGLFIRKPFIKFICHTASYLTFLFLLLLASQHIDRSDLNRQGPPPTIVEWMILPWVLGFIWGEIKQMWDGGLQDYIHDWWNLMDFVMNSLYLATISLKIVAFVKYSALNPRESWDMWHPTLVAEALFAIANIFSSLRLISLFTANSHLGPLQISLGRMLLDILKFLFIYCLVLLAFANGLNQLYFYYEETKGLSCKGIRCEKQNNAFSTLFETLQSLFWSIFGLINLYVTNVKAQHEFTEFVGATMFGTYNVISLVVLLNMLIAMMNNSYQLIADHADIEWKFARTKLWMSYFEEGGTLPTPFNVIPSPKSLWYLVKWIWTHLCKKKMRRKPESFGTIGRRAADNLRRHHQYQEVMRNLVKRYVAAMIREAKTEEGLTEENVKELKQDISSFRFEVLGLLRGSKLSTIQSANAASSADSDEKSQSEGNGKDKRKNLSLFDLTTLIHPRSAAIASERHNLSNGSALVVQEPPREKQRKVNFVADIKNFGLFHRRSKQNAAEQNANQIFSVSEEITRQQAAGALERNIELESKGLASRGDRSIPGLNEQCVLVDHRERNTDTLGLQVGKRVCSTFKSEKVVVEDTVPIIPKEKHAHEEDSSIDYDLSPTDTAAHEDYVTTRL
TRPC4 act – opens the mouse TRPC4 cation channel; 310,000 compounds, 0.49% hits; B-score at 10 µM; HEK293 TRPC4beta/mu-opioid, Fluo4 calcium fluorescence; hits give high values;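 active means B-score above 5 SD of library B-scores, and initial fluorescence ratio not above library mean plus 5 SD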;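 further: positive B-score marks a calcium rise read as TRPC4 activation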
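Material: TRPC4beta and mu-opioid receptor HEK293 stable cells | Incubation: 45 min room-temperature Fluo4 loading, 110 s read | Detection: Kinetic Fluo4 calcium fluorescence | Measure: Integrated baseline-normalised fluorescence ratio, converted to per-well B score | Benchmarks: Low control buffer alone, high control maximal DAMGO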
TRPC4 block – inhibitors of mouse TRPC4 channel. Q9QUQ5. HEK293 TRPC4beta/mu-opioid, DAMGO-evoked Fluo4 calcium flux; hits give low values. B-score at 10 µM. 300,000 compounds, 0.39% hits. AID 2247;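 active means B-score over 3 SD under the library average, no early fluorescence shift, positive overall ratio signal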
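Assay system: HEK293 cells with stable TRPC4beta plus mu-opioid receptor expression; Probe or stimulus: DAMGO in two steps, submaximal then maximal; Dosing: single-point compound dosing; Measured by: Fluo4 calcium-dye fluorescence, kinetic read; Read-out basis: B score from integrated Fluo4 fluorescence ratio.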
TRPC6 inhibitor – blocks the mouse TRPC6 cation channel | Q61143 | HEK293-TRPC6, membrane potential dye, ACh-evoked depolarization; hits give low values | B-score at 10 µM | 310,000 compounds, 1.1% hits | AID 2553;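 active means B-score under library mean minus 3 SD, initial fluorescence not abnormally high, positive integrated signal ratio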;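 further: B-score derived from integrated fluorescence ratio over the kinetic read; more negative B-score means stronger inhibition of depolarization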
TRPC4 spec 2 – second check of whether TRPC6 inhibitors also affect mouse TRPC4 | shares compounds with TRPC6 inhibitor | HEK293 TRPC4/MOR, membrane potential dye fluorescence; channel activated by saturating DAMGO dose | inhibition, % at 10 µM | 920 compounds, 42% hits | AID 2776;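 active means compounds whose fluorescence signal differed from control wells by over 3 SD, either direction, in both duplicate plates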
TRPC4 spec – tests whether TRPC6 inhibitors also affect mouse TRPC4; shares compounds with TRPC6 inhibitor; HEK293 TRPC4/mu-opioid, membrane potential fluorescence; activity change, negative = inhibition, % at 10 µM; 920 compounds, 61% hits;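 active means rise or fall in signal beyond 3 SD of buffer-only wells in both replicate plates, either sign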;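 further: integrated kinetic ratio of fluorescence range over baseline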
HEK293 MPD ctr 2-1 – second check of TRPC6 inhibitor effects in parental HEK293 cells; shares compounds with TRPC6 inhibitor; parental HEK293 membrane potential dye fluorescence; maximal acetylcholine challenge after compound addition; signal change vs control, % at 10 µM; 920 compounds, 31% hits; AID 2779;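 active means membrane potential signal moving either way by over 3 SD of the maximum-effect control, in both duplicate plates, meaning non-specific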
HEK293 MPD ctr-1 – checks TRPC6 inhibitor effects in parental HEK293 cells | shares compounds with TRPC6 inhibitor | parental HEK293 membrane potential dye fluorescence | membrane potential signal change, % at 10 µM | 920 compounds, 60% hits | AID 2780;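 active means membrane potential signal shifting up or down by more than 3 SD of buffer-only wells, on both duplicate plates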
HEK293 MPD ctr-2 – parental HEK293 nonspecific activity of TRPC6 modulators. shares compounds with TRPC6 inhibitor. membrane potential dye fluorescence. membrane potential signal change, % at 10 µM. 2,400 compounds, 51% hits;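 active means membrane potential signal moves up or down beyond 5 SD from buffer-only wells, on both duplicate plates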
HEK293 MPD ctr 2-2 – parental HEK293 nonspecific activity of TRPC6 modulators, second screen; shares compounds with TRPC6 inhibitor; inhibition, % at 10 µM; AID 488926; 2,400 compounds, 14% hits; membrane potential dye fluorescence; after compound, maximal acetylcholine stimulation;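 active means membrane potential signal drops by more than 5 SD from the mean control signal, in both duplicate plates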;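 further: plate controls were acetylcholine ECmax control wells for no effect and buffer only wells for full effect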
TRPC4 ctr mod – mouse TRPC4 off-target activity of TRPC6 modulators; shares compounds with TRPC6 inhibitor; HEK293 TRPC4/mu-opioid, membrane potential fluorescence; percent change from control (negative = decrease, positive = increase), % at 10 µM; 2,400 compounds, 69% hits; AID 488927;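 active means membrane potential signal moved up or down beyond 5 SD of buffer control wells, in both duplicate plates, actives on both sides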;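 further: plate controls were assay buffer wells for no effect and DAMGO maximal-effect wells for full effect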
TRPC4 ctr inh 2 – mouse TRPC4 off-target activity of TRPC6 modulators, second screen | 2,400 compounds, 55% hits | AID 488928 | inhibition, % at 10 µM | shares compounds with TRPC6 inhibitor | HEK293 TRPC4/mu-opioid, membrane potential dye fluorescence; stimulated with maximal-effect DAMGO;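 active means drop in membrane potential signal beyond 5 SD of the control wells in both duplicate plates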;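 further: TRPC4 counter screen for TRPC6 hits run under conditions tuned for TRPC6 not TRPC4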
TRPC6 inh conf – mouse TRPC6 inhibitor confirmation. inhibition, % at 10 µM. HEK293-TRPC6, membrane potential dye, ACh-evoked depolarization. 3,300 compounds, 43% hits. shares compounds with TRPC6 inhibitor;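 active means fluorescence ratio falls more than 5 SD below the full-stimulation control mean, in both duplicate runs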;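 further: integrated fluorescence ratio of peak minus minimum over baseline after agonist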
TRPC6 act conf – confirmation of mouse TRPC6 activators. shares compounds with TRPC6 inhibitor. HEK293-TRPC6 membrane potential dye fluorescence, FDSS. activation, % at 10 µM. 2,800 compounds, 11% hits. AID 488961;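 active means ratio signal rise beyond 5 SD above unstimulated control wells' mean, seen in both duplicate runs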;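 further: plate controls were buffer EC0 wells for no effect and acetylcholine ECmax response for full effect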
The depositor's hits bear a star; i = inactive; x = no result given; + = active, no number.

SMILES	TRPC6 act	TRPC4 potent	TRPC4 act	TRPC4 block	TRPC6 inhibitor	HEK293 MPD ctr-2	HEK293 MPD ctr 2-2	TRPC4 ctr mod	TRPC4 ctr inh 2	TRPC6 inh conf	TRPC6 act conf	others
CCOC(=O)C1Cc2c([nH]c3ccccc23)CN1 (stereo not drawn)	i	i	i	i	-8.6*	x	x	x	x	i	i	TRPC4 spec 2=i;TRPC4 spec=i;HEK293 MPD ctr 2-1=i;HEK293 MPD ctr-1=-0.1%*
Cc1csc(=O)n1CC(=O)OCC(=O)c1ccc(Br)cc1	i	i	i	i	i	x	x	x	x	x	x
CCCCCCCCn1ccc(=N)cc1	i	i	i	i	i	x	x	x	x	x	x
COc1ccc(/C=C/CN2CCCC(CCC(=O)NCc3ccc(F)c(F)c3)C2)cc1 (stereo not drawn)	i	i	i	i	-7.4*	x	x	x	x	i	i	TRPC4 spec 2=48%*;TRPC4 spec=0.3%*;HEK293 MPD ctr 2-1=i;HEK293 MPD ctr-1=7.4%*
CCCc1nc(NCCO)c(C#N)c2c1CCCC2	i	i	i	i	i	x	x	x	x	x	x
O=C(CSc1nnnn1C1CCCCC1)Nc1ccc2c(c1)OCO2	i	i	i	i	-8.7*	x	x	x	x	i	i	TRPC4 spec 2=i;TRPC4 spec=i;HEK293 MPD ctr 2-1=i;HEK293 MPD ctr-1=i
CCN(CC)CCN1C(=O)c2cccc3cc(N)cc(c23)C1=O	i	i	i	i	-5.5*	531%*	i	-32%*	61%*	48%*	i
NC(=O)N/N=C/c1coc2ccc3ccccc3c2c1=O	i	i	i	i	-5*	-62%*	i	-16%*	i	i	i
O=C(O)CCS(=O)(=O)c1ccccc1Cl	i	i	i	i	i	x	x	x	x	x	x
Cc1ccc(N2CCOCC2)c2c1C(=O)c1ccccc1C2=O	i	i	i	i	-5.1*	-195%*	i	-34%*	71%*	43%*	i
CCN(CC)CCNC(=S)Nc1ccc2nc3n(c(=O)c2c1)CCCCC3	i	i	i	i	i	x	x	x	x	x	x
O=[N+]([O-])c1ccc(S(=O)(=O)NCCS(=O)(=O)N2CCN(c3ccccc3)CC2)cc1	i	i	i	i	i	x	x	x	x	x	x
CC(C)Cc1nnc(NC(=O)c2ccc(N3CCCC3=O)cc2)s1	i	i	i	i	i	x	x	x	x	x	x
CCOc1ccccc1N1CC(C(=O)Nc2c(C)n(C)n(-c3ccccc3)c2=O)CC1=O (stereo not drawn)	i	i	i	i	i	x	x	x	x	x	x
Cc1cc(Br)c(NC(=O)Cn2c([N+](=O)[O-])cnc2C)cc1C	i	i	i	i	i	x	x	x	x	x	x
Cn1c(C2=C(O)CN(Cc3ccccc3)C2=N)nc2ccccc21	i	i	i	i	i	x	x	x	x	x	x
CC1=NNC(=O)C1CCC(=O)N/N=C/c1c(Cl)cccc1Cl (stereo not drawn)	i	i	i	i	i	x	x	x	x	x	x
Cc1scc2c1N(C(=O)CN1CCN(C)CC1)c1ccccc1NC2=O	i	i	i	i	-6.5*	i	86%*	i	i	78%*	i
Cc1ccc(-n2nnnc2SCC(=O)Nc2ccc(N3CCN(C)CC3)cc2)c(C)c1	i	i	i	i	i	x	x	x	x	x	x
CCOC(=O)c1c(NC(=O)/C=C/C(=O)O)sc(C)c1-c1ccc(C(C)(C)C)cc1	14*	i	i	-10*	i	i	i	18%*	50%*	i	30%*
O=C(Nc1ncc([N+](=O)[O-])s1)c1cccc([N+](=O)[O-])c1	i	i	i	i	i	x	x	x	x	x	x
O=C(COc1ccc(Br)cc1)Nc1cc(S(=O)(=O)N2CCCCC2)ccc1N1CCCCC1	i	i	i	i	i	x	x	x	x	x	x
Cc1cc(NC2CCCCC2)n2c(n1)nc1ccccc12	i	i	i	i	-5.5*	i	i	i	i	i	i
Cc1ccc(NC(=S)NCC(C)C)cc1	i	i	i	i	-7.2*	x	x	x	x	i	i	TRPC4 spec 2=i;TRPC4 spec=i;HEK293 MPD ctr 2-1=i;HEK293 MPD ctr-1=i
CCOc1ccccc1NC(=O)COC(=O)CCOc1cc(C)ccc1C	i	i	i	i	i	x	x	x	x	x	x
C/C(=N\Nc1nc2ccccc2[nH]1)c1ccc(C)o1	i	i	i	i	-6*	-140%*	60%*	-26%*	80%*	76%*	i
CN1CCN(C(=O)c2ccc(COc3cc(Cl)ccc3Cl)o2)CC1	i	i	i	i	-5.7*	127%*	i	22%*	i	i	x
Cc1cccc(C)c1NC(=S)NCCc1ccccn1	i	i	i	i	i	x	x	x	x	x	x
Cc1ccc2sc(N(CCCN(C)C)C(=O)c3ccc(Br)s3)nc2c1C	i	i	i	i	-6.5*	i	i	-20%*	80%*	i	i
